In ChEMBL document CHEMBL3425440, “ent-Kaurane Diterpenoids from Chinese Liverworts and Their Antitumor Activities through Michael Addition As Detected in Situ by a Fluorescence Probe” (J Med Chem, 2015) one finds IC50 data, which are given here for three compounds.

Molecules are shown by their SMILES.

System in one test: not listed separately
Nature of the test: Cytotoxicity against human PC3 cells assessed as cell viability after 24 hrs by MTT assay. The conditions noted are these: PC-3, 24 h. The class given is functional, cell-based. The procedure, abridged:
(§1)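 Cells grown to about 50−70% confluence at 37 °C, 5% CO2, then exposed to compounds 24 h (DMSO vehicle control, cisplatin positive control). MTT (5 mg/mL stock) added for 4 h, formazan dissolved in DMSO, absorbance read at 570 nm. IC50 derived from percent viability; at least three independent experiments, mean ± SD.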
(Tetrazolium assays rely on reduction of a dye to a coloured formazan, in cell work by metabolically active cells.)
As for `C[C@H]1C(=O)[C@@]23CC[C@@H]4[C@@](C)(C=O)CCC[C@@]4(C)C2=CC[C@]1(O)C3`, the IC50 – broadly, the point on the concentration scale where inhibition reaches its midpoint – is above 50 µM.

As for `C=C1[C@@H]2CC[C@@H]3[C@@](CC[C@@H]4C(C)(C)CC[C@H](O)[C@]43C)(C2)[C@H]1O`, the IC50 was above 50 µM.

`C=C1[C@@H]2CC[C@H]3[C@]4(C)CCC[C@@](C)(CO)[C@H]4CC[C@]3(C2)[C@@H]1O`: the IC50 was above 50 µM.

System in the next test: not listed separately
Nature of the test: Cytotoxicity against human T24 cells assessed as cell viability after 24 hrs by MTT assay. The class given is functional, cell-based. The conditions noted are these: T-24, 24 h. The procedure, abridged:
as §1
Take `C[C@H]1C(=O)[C@@]23CC[C@@H]4[C@@](C)(C=O)CCC[C@@]4(C)C2=CC[C@]1(O)C3`: the IC50 was above 50 µM.

For the compound `C=C1[C@@H]2CC[C@@H]3[C@@](CC[C@@H]4C(C)(C)CC[C@H](O)[C@]43C)(C2)[C@H]1O`, the IC50 is above 50 µM.

For the compound `C=C1[C@@H]2CC[C@H]3[C@]4(C)CCC[C@@](C)(CO)[C@H]4CC[C@]3(C2)[C@@H]1O`, the IC50 is above 50 µM.

System in a further test: not listed separately
As to the kind of experiment: Cytotoxicity against human RWPE1 cells assessed as cell viability after 24 hrs by MTT assay. The conditions noted are these: RWPE-1, 24 h. The class given is cell-based. The procedure, abridged:
as §1
`C[C@H]1C(=O)[C@@]23CC[C@@H]4[C@@](C)(C=O)CCC[C@@]4(C)C2=CC[C@]1(O)C3`: the IC50 is above 50 µM.

For `C=C1[C@@H]2CC[C@@H]3[C@@](CC[C@@H]4C(C)(C)CC[C@H](O)[C@]43C)(C2)[C@H]1O`, the half-maximal inhibitory concentration (IC50) was above 50 µM.

For `C=C1[C@@H]2CC[C@H]3[C@]4(C)CCC[C@@](C)(CO)[C@H]4CC[C@]3(C2)[C@@H]1O`, the IC50 is above 50 µM.

For a further test, the system named is LoVo. Nature of the test: Cytotoxicity against human LoVo cells assessed as cell viability after 24 hrs by MTT assay. It is filed as functional, cell-based.
Conditions: not given
The procedure, abridged:
as §1
In the case of `C[C@H]1C(=O)[C@@]23CC[C@@H]4[C@@](C)(C=O)CCC[C@@]4(C)C2=CC[C@]1(O)C3`, the IC50 is above 50 µM.

`C=C1[C@@H]2CC[C@@H]3[C@@](CC[C@@H]4C(C)(C)CC[C@H](O)[C@]43C)(C2)[C@H]1O`: the IC50 is above 50 µM.

Take `C=C1[C@@H]2CC[C@H]3[C@]4(C)CCC[C@@](C)(CO)[C@H]4CC[C@]3(C2)[C@@H]1O`: the IC50 was above 50 µM.

The subject of a further test is MDA-MB-231. Nature of the test: Cytotoxicity against human MDA-MB-231 cells assessed as cell viability after 24 hrs by MTT assay. The class given is functional, cell-based. The conditions noted are these: MDA-MB-231, 24 h. The procedure, abridged:
as §1
Take `C[C@H]1C(=O)[C@@]23CC[C@@H]4[C@@](C)(C=O)CCC[C@@]4(C)C2=CC[C@]1(O)C3`: the IC50 is above 50 µM.

For the compound `C=C1[C@@H]2CC[C@@H]3[C@@](CC[C@@H]4C(C)(C)CC[C@H](O)[C@]43C)(C2)[C@H]1O`, the 50% inhibitory concentration (IC50) is above 50 µM.

As to `C=C1[C@@H]2CC[C@H]3[C@]4(C)CCC[C@@](C)(CO)[C@H]4CC[C@]3(C2)[C@@H]1O`, the IC50 is above 50 µM.

System in another test: not listed separately
Nature of the test: Cytotoxicity against human SH-SY5Y cells assessed as cell viability after 24 hrs by MTT assay.
Conditions: not given
It is filed as functional, cell-based. The procedure, abridged:
as §1
Regarding `C[C@H]1C(=O)[C@@]23CC[C@@H]4[C@@](C)(C=O)CCC[C@@]4(C)C2=CC[C@]1(O)C3`, the IC50 is above 50 µM.

In the case of `C=C1[C@@H]2CC[C@@H]3[C@@](CC[C@@H]4C(C)(C)CC[C@H](O)[C@]43C)(C2)[C@H]1O`, the IC50 is above 50 µM.

With `C=C1[C@@H]2CC[C@H]3[C@]4(C)CCC[C@@](C)(CO)[C@H]4CC[C@]3(C2)[C@@H]1O`, the IC50 is above 50 µM.

System in another test: not listed separately
As to the kind of experiment: Cytotoxicity against human Saos2 cells assessed as cell viability after 24 hrs by MTT assay. The class given is functional, cell-based. The conditions noted are these: SAOS-2, 24 h. The procedure, abridged:
as §1
`C[C@H]1C(=O)[C@@]23CC[C@@H]4[C@@](C)(C=O)CCC[C@@]4(C)C2=CC[C@]1(O)C3`: the IC50 is above 50 µM.

As to `C=C1[C@@H]2CC[C@@H]3[C@@](CC[C@@H]4C(C)(C)CC[C@H](O)[C@]43C)(C2)[C@H]1O`, the IC50 is above 50 µM.

With `C=C1[C@@H]2CC[C@H]3[C@]4(C)CCC[C@@](C)(CO)[C@H]4CC[C@]3(C2)[C@@H]1O`, the IC50 is above 50 µM.

System in a further test: not listed separately
As to the kind of experiment: Cytotoxicity against human HL60 cells assessed as cell viability after 24 hrs by MTT assay. The conditions noted are these: HL-60, 24 h. The class given is functional, cell-based. The procedure, abridged: as §1
For `C[C@H]1C(=O)[C@@]23CC[C@@H]4[C@@](C)(C=O)CCC[C@@]4(C)C2=CC[C@]1(O)C3`, the IC50 was above 50 µM.

Turning to `C=C1[C@@H]2CC[C@@H]3[C@@](CC[C@@H]4C(C)(C)CC[C@H](O)[C@]43C)(C2)[C@H]1O`, the IC50 was above 50 µM.

Consider `C=C1[C@@H]2CC[C@H]3[C@]4(C)CCC[C@@](C)(CO)[C@H]4CC[C@]3(C2)[C@@H]1O`, for which the IC50 is above 50 µM.

System in another test: not listed separately
As to the kind of experiment: Cytotoxicity against human SKOV3 cells assessed as cell viability after 24 hrs by MTT assay. The class given is functional, cell-based. The conditions noted are these: SK-OV-3, 24 h. The procedure, abridged:
as §1
For the compound `C[C@H]1C(=O)[C@@]23CC[C@@H]4[C@@](C)(C=O)CCC[C@@]4(C)C2=CC[C@]1(O)C3`, the IC50 is above 50 µM.

Take `C=C1[C@@H]2CC[C@@H]3[C@@](CC[C@@H]4C(C)(C)CC[C@H](O)[C@]43C)(C2)[C@H]1O`: the IC50 is above 50 µM.

As for `C=C1[C@@H]2CC[C@H]3[C@]4(C)CCC[C@@](C)(CO)[C@H]4CC[C@]3(C2)[C@@H]1O`, the IC50 is above 50 µM.

For another test, the system named is LNCaP. As to the kind of experiment: Cytotoxicity against human LNCAP cells assessed as cell viability after 24 hrs by MTT assay. The class given is functional, cell-based.
Conditions: not given
The procedure, abridged:
as §1
For the compound `C[C@H]1C(=O)[C@@]23CC[C@@H]4[C@@](C)(C=O)CCC[C@@]4(C)C2=CC[C@]1(O)C3`, the IC50 is above 50 µM.

For `C=C1[C@@H]2CC[C@@H]3[C@@](CC[C@@H]4C(C)(C)CC[C@H](O)[C@]43C)(C2)[C@H]1O`, the IC50 is above 50 µM.

As to `C=C1[C@@H]2CC[C@H]3[C@]4(C)CCC[C@@](C)(CO)[C@H]4CC[C@]3(C2)[C@@H]1O`, the IC50 was above 50 µM.

A further test has as its system K562. As to the kind of experiment: Cytotoxicity against human K562 cells assessed as cell viability after 24 hrs by MTT assay. It is filed as functional, cell-based. The conditions noted are these: K562, 24 h. The procedure, abridged: as §1
For `C[C@H]1C(=O)[C@@]23CC[C@@H]4[C@@](C)(C=O)CCC[C@@]4(C)C2=CC[C@]1(O)C3`, the IC50 was above 50 µM.

For the compound `C=C1[C@@H]2CC[C@@H]3[C@@](CC[C@@H]4C(C)(C)CC[C@H](O)[C@]43C)(C2)[C@H]1O`, the IC50 is above 50 µM.

For the compound `C=C1[C@@H]2CC[C@H]3[C@]4(C)CCC[C@@](C)(CO)[C@H]4CC[C@]3(C2)[C@@H]1O`, the IC50 is above 50 µM.

A further test relates to NCI-H1299. As to the kind of experiment: Cytotoxicity against human NCI-H1299 cells assessed as cell viability after 24 hrs by MTT assay. It is filed as functional, cell-based. The conditions noted are these: NCI-H1299, 24 h. The procedure, abridged:
as §1
Turning to `C[C@H]1C(=O)[C@@]23CC[C@@H]4[C@@](C)(C=O)CCC[C@@]4(C)C2=CC[C@]1(O)C3`, the 50% inhibitory concentration (IC50) was above 50 µM.

With `C=C1[C@@H]2CC[C@@H]3[C@@](CC[C@@H]4C(C)(C)CC[C@H](O)[C@]43C)(C2)[C@H]1O`, the half-inhibitory concentration (IC50) is above 50 µM.

Consider `C=C1[C@@H]2CC[C@H]3[C@]4(C)CCC[C@@](C)(CO)[C@H]4CC[C@]3(C2)[C@@H]1O`, for which the IC50 is above 50 µM.

The test system of another test is DU-145. As to the kind of experiment: Cytotoxicity against human DU145 cells assessed as cell viability after 24 hrs by MTT assay. The class given is functional, cell-based. The conditions noted are these: DU-145, 24 h. The procedure, abridged: as §1
As to `C[C@H]1C(=O)[C@@]23CC[C@@H]4[C@@](C)(C=O)CCC[C@@]4(C)C2=CC[C@]1(O)C3`, the IC50 was above 50 µM.

With `C=C1[C@@H]2CC[C@@H]3[C@@](CC[C@@H]4C(C)(C)CC[C@H](O)[C@]43C)(C2)[C@H]1O`, the IC50 was above 50 µM.

Consider `C=C1[C@@H]2CC[C@H]3[C@]4(C)CCC[C@@](C)(CO)[C@H]4CC[C@]3(C2)[C@@H]1O`, for which the IC50 was above 50 µM.

System in the next test: not listed separately
Nature of the test: Cytotoxicity against human A172 cells assessed as cell viability after 24 hrs by MTT assay. It is filed as functional, cell-based. The conditions noted are these: A 172, 24 h. The procedure, abridged: as §1
As to `C[C@H]1C(=O)[C@@]23CC[C@@H]4[C@@](C)(C=O)CCC[C@@]4(C)C2=CC[C@]1(O)C3`, the IC50 is above 50 µM.

As to `C=C1[C@@H]2CC[C@@H]3[C@@](CC[C@@H]4C(C)(C)CC[C@H](O)[C@]43C)(C2)[C@H]1O`, the IC50 was above 50 µM.

For the compound `C=C1[C@@H]2CC[C@H]3[C@]4(C)CCC[C@@](C)(CO)[C@H]4CC[C@]3(C2)[C@@H]1O`, the concentration for half-maximal inhibition (IC50) is above 50 µM.
